# Screening data (PubChem BioAssay)
# CaV13 ICDI inh – Primary screen for inhibitors of IQ motif and Ca2+-dependent inactivation inhibitor domain binding in CACNA1D, Förster resonance energy transfer in living cells, … | HEK cells, CFP/YFP FRET ICDI-IQ, plate reader, 10 min; percent FRET-ratio fall versus neutral wells | inhibition, % at 12.3 µM | 0.098% of 340,000 active | AID 743397;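 active = mean replicate inhibition of at least 30% and at least 1% of replicates passing that level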;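 note: 0% = median of the neutral control wells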
# NTR1 agonist – NTR1 (human) agonism | AID 493036 | 0.17% of 330,000 active | P30989 | activation, % at 20 µM | NTR1-U2OS beta-arrestin-GFP spot imaging, agonist mode;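 active = activation at or above 40% of the spot to cytoplasm intensity ratio, with at least 20 cells analyzed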;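 note: 0% = DMSO without peptide and 100% = 100 nM NTR1 peptide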
# V-ATPase pHluor – yeast V-ATPase proton transport regulation by pHLuorin. response, % at 10 µM. AID 504577. S. cerevisiae, pHLuorin cytosolic pH fluorescence. 0.37% of 350,000 active; in the data active = response mostly above about 7.3%, no sharp cut-off; inactive = mostly below about 5.4%; note: actives read high
# SR-BI HDL uptake – mouse SR-BI HDL lipid transfer inhibition; Q61009; ldlA[mSR-BI] CHO cells, DiI-HDL uptake fluorescence, 3 h; inhibition, % at 12.5 µM; 0.96% of 320,000 active; AID 488896;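 active = mean replicate inhibition of at least 70% and a set share of replicates each scoring 70 or more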;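 note: 0% = median of neutral control wells and 100% = median of positive control wells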
# Target sequence (Q61009 whole entry, looked up): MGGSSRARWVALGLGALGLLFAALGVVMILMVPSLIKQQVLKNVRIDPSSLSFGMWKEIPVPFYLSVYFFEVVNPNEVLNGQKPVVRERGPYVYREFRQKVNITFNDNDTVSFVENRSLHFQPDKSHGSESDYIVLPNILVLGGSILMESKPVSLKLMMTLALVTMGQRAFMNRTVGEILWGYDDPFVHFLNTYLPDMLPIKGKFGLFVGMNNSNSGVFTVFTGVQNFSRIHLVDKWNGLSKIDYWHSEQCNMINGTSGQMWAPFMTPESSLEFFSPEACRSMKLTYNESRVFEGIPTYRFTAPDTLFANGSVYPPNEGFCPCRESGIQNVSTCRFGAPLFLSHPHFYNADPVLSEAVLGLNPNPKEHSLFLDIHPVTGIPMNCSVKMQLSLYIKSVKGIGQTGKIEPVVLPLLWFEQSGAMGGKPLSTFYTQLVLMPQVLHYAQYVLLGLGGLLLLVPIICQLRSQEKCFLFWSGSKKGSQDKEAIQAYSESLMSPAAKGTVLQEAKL
# SR-BI uptake up – activators of SR-BI mediated HDL lipid uptake | CHO ldlA[mSR-BI] cells, DiI-HDL uptake fluorescence, 3 h; 100 = double the neutral-control signal | activation, % at 12.5 µM | 0.096% of 320,000 active | AID 504775;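 active = mean replicate activation of at least 60% and every replicate at or above 60%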;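 note: 0% = median plate neutral-control signal and 100% = twice that signal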
#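 Material: SR-BI-overexpressing, LDLR-lacking CHO cells | Dosing: Single compound concentration, delivered by pin transfer | Probe or stimulus: Labelled HDL, 10 µg/mL | Signal: Bottom-read cell fluorescence after medium removal, ex 550/em 595 nm | Schedule: 3 h, 37 °C | Evaluation: HDL uptake via cellular fluorescence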
# Vif inh – inhibitors of HIV Vif; 0.35% of 340,000 active; AID 602346; HEK293T cells, Vif self-association by quenched fluorescence, imaging, 24 h; inhibition, % at 7.49 µM; in the data active = inhibition above about 50%, passing the limit was not always enough
# V-ATPase pH SP – yeast V-ATPase proton transport regulation. shares compounds with V-ATPase pHluor. S. cerevisiae pHLuorin cytosolic pH. response, % at 10 µM. 2% of 980 active. AID 602197; in the data active = response above about 24%;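 note: plate controls were vehicle wells for no effect and positive control wells for full effect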
# * marks the source's active call; other numbers are inactive results; ? = inconclusive; / = no result shown. Sampled rows, rich in hits. Any-hit rate of the full collection: about 1.7%.
SMILES,CaV13 ICDI inh,NTR1 agonist,V-ATPase pHluor,SR-BI HDL uptake,SR-BI uptake up,Vif inh,V-ATPase pH SP
CC1C(=O)N(Cc2cn(CCC3OCCCO3)nn2)CCS(=O)(=O)N1Cc1ccc(-c2cccc(CO)c2)cc1 (stereo not given),-2.9,/,4.0,/,/,-4.0,/
COc1cc(/C=C2\SC(=Nc3ccccc3)N(CCc3c[nH]c4ccccc34)C2=O)ccc1OC(C)C(=O)O (stereo not given),-9.9,4.5,1.7,22.6,-22.6,5.3,/
COCc1nc2sc(C)c(C)c2c(=O)[nH]1,/,-0.3,12.2*,-35.7,35.7,-4.9,0.8
COc1ccc(S(=O)(=O)NCC2CCCO2)cc1NC(=O)c1ccccc1 (stereo not given),-5.1,0.4,7.5*,11.5,-11.5,-2.2,-1.2
CCOC(=O)C1=C(COC(=O)/C=C/c2ccc(OC)c(OC)c2)NC(=O)NC1C (stereo not given),-14.3,1.5,-2.6,66.2,-66.2,/,/
O=C(Nc1cccc(C(F)(F)F)c1)c1cccnc1N1CCN(c2ccccc2)CC1,-9.4,4.6,12.3*,22.8,-22.8,-11.1,-2.3
Cc1ccccc1S(=O)(=O)Cc1ccc(C(=O)NCCCN2CCCC2)o1,-2.2,-0.8,3.3,-0.1,0.1,3.2,/
COc1ccc(CNC(=S)NCc2ccc(OC)cc2)cc1,3.7,-0.7,7.1*,-7.3,7.3,5.8,-1.1
NS(=O)(=O)c1ccc(CCNC(=O)c2ccco2)cc1,8.3,0.3,11.0*,2.8,-2.8,-3.3,-0.8
O=C(Nc1ccc2c(c1)[C@@H]1C[C@@H](CC(=O)N3CCOCC3)O[C@@H](CO)[C@@H]1O2)NC1CCCC1,-7.4,/,1.0,/,/,/,/
O=C(COC(=O)CSc1ccc2ccccc2c1)Nc1ccccc1OC(F)F,-5.3,1.6,10.9*,-9.4,9.4,-13.8,-0.9
CC(=O)c1cc2c(cc1F)C(C)(C)CCC2(C)C,-7.3,/,0.7,-4.4,4.4,6.9,/
Cc1nc(NC(=O)C(C)(C)C)sc1C(=O)Cn1cc(-c2ccc(C(C)(C)C)cc2)nn1,-11.4,/,/,/,/,/,/
Cn1c(SCC(=O)c2ccc(F)cc2)nc2cccnc21,0.1,0.9,2.0,18.1,-18.1,3.9,/
NC(=O)CN1CCN(CCN2C(=O)c3cccc4cccc(c34)C2=O)CC1,-2.3,0.4,-1.1,-1.5,1.5,-1.5,/
Cc1cccc(C)c1OCC(O)Cn1ccnc1C (stereo not given),-7.2,-1.2,5.2,18.9,-18.9,46.0,/
COc1ccc(-c2nnc(NC(=O)c3ccccc3C)o2)cc1,-5.5,-1.7,11.8*,-3.9,2.6,24.7,6.8
COc1ccc(Nc2nnc(C)c(=O)[nH]2)c(OC)c1,-6.8,0.7,11.5*,/,/,0.6,-0.6
Cc1ccc(C2(c3ccccc3)NC(=O)N(CC(=O)NCc3ccccc3)C2=O)cc1C (stereo not given),-4.3,-0.5,-0.1,34.1,-34.1,-8.4,/
O=C(CN1CCN(c2ccccc2)CC1)N1N=CCC1c1ccccc1 (stereo not given),-5.0,-0.1,23.5*,-11.2,11.2,-27.9,-2.5
Cc1nc(NC(=O)c2c(-c3ccccc3Cl)noc2C)sc1C,-4.9,-0.2,12.9*,7.3,-7.3,-11.0,3.6
Cc1cc(N2CCCCCC2)nc(-c2ccccc2O)n1,/,4.6,-3.0,19.8,-19.8,?,/
O=c1c(C=Nc2ccc(Cl)cc2)c[nH]n1-c1cccc(Cl)n1,-7.5,0.7,10.6*,-1.3,1.3,5.2,-3.9
CCOc1ccccc1N(CC(=O)Nc1cccnc1)S(=O)(=O)c1ccc(C)cc1,-0.7,0.2,9.9*,-8.4,8.4,-11.1,6.3
Cc1ccc2cc(CN(CC3CCCO3)C(=O)NC3CCCCC3)c(=O)[nH]c2c1C (stereo not given),-7.5,-1.0,3.3,-5.5,5.5,-13.1,/
SMILES,CaV13 ICDI inh,NTR1 agonist,V-ATPase pHluor,SR-BI HDL uptake,SR-BI uptake up,Vif inh,V-ATPase pH SP
Cc1nc2ccsc2c(=O)n1-c1ccc(Cl)cc1,2.3,1.0,-1.6,-19.4,19.4,-1.4,-1.0
Cc1ccccc1S(=O)(=O)Cc1ccc(C(=O)NCCCN2CCN(C)CC2)o1,-5.8,1.1,7.6*,-6.8,6.8,14.6,1.4
O=C(NC(Cc1ccccc1)C(=O)N1CCN(c2ccccn2)CC1)c1ccco1 (stereo not given),-4.1,0.3,12.2*,19.6,-19.6,-6.0,-1.8
CN(C)CCNC(=O)c1ccc2c(c1)N(Cc1ccc(F)cc1)CCS2,-2.2,3.7,1.6,25.1,-25.1,5.1,/
Cc1ccc(C)c(OCc2ccc(C(=O)Nc3ccc([N+](=O)[O-])cn3)o2)c1,-16.5,-0.3,9.9*,-1.4,1.4,-4.9,4.5
COc1ccc(CCNC(=O)/C=C\c2ccccc2)cc1OC,-3.7,1.2,-0.9,17.3,-17.3,-1.8,/
COc1ccc(/C=C2\Sc3ccc(C(=O)N4CCCC4)cc3N(C)C2=O)cc1OC,/,5.7,0.6,68.0,-68.0,-3.3,/
CN1CCN(S(=O)(=O)c2ccc3[nH]c(=O)oc3c2)CC1,-4.7,-0.9,-1.7,-11.8,11.8,-0.7,/
Cn1cccc1C(=O)OCC(=O)N1CCN(c2ccccc2)CC1,-6.4,0.1,9.8*,14.4,-14.4,-3.4,2.7
Cc1ccc(S(=O)(=O)N2CCN(C(=O)COC(=O)CCOc3cc(C)ccc3C)CC2)cc1,-2.4,5.9,10.1*,4.3,-4.3,0.7,2.1
CCOC(=O)C1C(=O)N(O)CC1c1cccc(Oc2ccccc2)c1 (stereo not given),-3.4,-1.5,12.5*,-37.7,37.7,6.1,0.1
O=C(O)c1ccc(/C=N/N2CCN(C3c4ccccc4-c4ccccc43)CC2)cc1,-3.8,-0.3,19.5*,/,/,3.7,46.3*
Nc1cccc(P(=O)(c2ccccc2)c2ccccc2)c1,-2.9,2.1,9.6*,/,/,19.2,0.6
CCN(Cc1nc2ccccc2c(=O)[nH]1)Cc1cc(=O)oc2cc(OC)ccc12,-4.0,0.9,7.6,-3.5,3.5,2.1,/
CCOC(=O)c1sc(Nc2ccc(Br)cc2)nc1C,-4.4,8.5,0.9,33.5,-33.5,1.6,/
Cc1ccc(NS(=O)(=O)c2cccc(C(=O)N3CCCCCCC3)c2)cc1,-13.6,1.3,11.1*,-26.6,26.5,2.6,-0.8
CCOC(=O)c1sc(NNC(=O)c2ccc(C)cc2)nc1C,-20.5,0.6,-0.3,-1.3,1.3,?,/
Cc1ccccc1-c1ccccc1CN1[C@@H](C(C)C)COCCS1(=O)=O,-3.8,10.2,8.8*,2.3,-2.3,-1.1,1.6
